Experimental data from PubChem BioAssay.
Unmarked numbers belong to inactive results. Results filed as inconclusive are left out. The source made the active and inactive calls.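 Rule for the calls, unless noted: active = inhibition over a set limit, the all-compound mean plus 3 SD, in both replicate runs; inconclusive = over that limit in just one replicate run; inactive = at or under that limit in both runs.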

Columns and labels:
[1] = S. cerevisiae growth inhibition in permissive medium (OD615), pilot counter-assay for S. cerevisiae lifespan shortening project, permissive growth control (AID 705;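 active = growth inhibition above 25% in both replicates, a cutoff set 3 SD above the mean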); settings: OD615, 24 h, at 10 µM, stronger effect = higher value
How it was run: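 Material: engineered DeaD yeast; Compound: one dose 10 µM, DMSO 0.25% final; Detection: absorbance (optical density) at 615 nm; Buffer or medium: permissive raffinose/galactose medium; Timing: 24 h exposure, 30 °C.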

[2] = S. cerevisiae growth inhibition in restrictive medium, OD615, pilot screen, restrictive growth control, yeast lifespan reduction project (AID 706;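 active = growth inhibition above a set limit, 3 SD over mean compound inhibition, in both replicates, cut at about 43% in these data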;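 note: modified DeaD lifespan yeast strain shifted to restrictive glucose medium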); settings: OD615, 48 h, at 10 µM, stronger effect = higher value
How it was run: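 Buffer or medium: restrictive glucose medium (CSMM-D); test system: modified S. cerevisiae; doses: single dose of 10 µM compound final, 0.25% DMSO; schedule: 48 h compound exposure at 30 °C; detection: absorbance (optical density) measured at 615 nm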

[3] = doxorubicin toxicity protection in MRP-1 cells – H69AR cells, CellTiter-Glo, duplicate, MRP-1 activator project, pilot screen (AID 807;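 active = viability increase at or above a cutoff of the median across tested compounds plus 3 SD, cut at about 8.5% in these data, passing the limit was not always enough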;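 note: compound pretreatment 18-22 h then 72 h combined with doxorubicin; 0% = doxorubicin alone and 100% = vehicle without doxorubicin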); settings: H69AR viability with doxorubicin, CellTiter-Glo luminescence; at 10 µM; stronger effect = higher value
[4] = viability of HCT116 without oncogenic beta-catenin – human colon tumor cells, pilot screen (AID 823;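 active = cell viability at or below a set limit in both duplicate runs, the limit being the all-compound median minus 4 SD, cut at about 23% in these data, passing the limit was not always enough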;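 note: 0% = wells killed by 20 µM Hyamine and 100% = untreated DMSO cell wells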); settings: HCT116 beta-catenin knockout viability, CellTiter-Glo, 60 h; at 10 µM; stronger effect = lower value
[5] = RAM pathway blockade in budding yeast – dse1pr::URA3 reporter, 5-FOA selection, pilot screen (AID 869);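 note: 0% = DMSO wells with no growth and 100% = 10 µM 1-NA-PP1 with full growth; RAM network block rescues cells from 5-FOA so hits raise OD615 growth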; settings: S. cerevisiae dse1pr::URA3 5-FOA growth, OD615, 2 d; at 10 µM; stronger effect = higher value; strain carries analog-sensitive mutant Cbk1 kinase
[6] = RAM signaling pathway blockade in yeast – S. cerevisiae, Pdr1DBD-CYC8 efflux-inhibited sensitized strain, primary screen (AID 1298;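 active = RAM network inhibition above 8.4% in each of two replicates, 3 SD over the compound average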;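 note: 0% = DMSO untreated cells without growth and 100% = 10 µM 1-NA-PP1 full growth; higher means more yeast growth rescued from 5-FOA killing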); settings: S. cerevisiae cbk1-as DSE1-URA3 strain, 5-FOA growth OD615, 2 d; at 50 µM; stronger effect = higher value

Cc1ccccc1C(=O)Nc1nnc(-c2ccc(F)cc2)o1
growth inhibition [1]: -3.21%
growth inhibition [2]: 11.5%
viability increase [3]: -2.91%
viability [4]: 33%
inhibition [5]: 0.6%
RAM network inhibition [6]: 4.65%

CC(=O)NCCN=Cc1sc2ccccc2c1O
growth inhibition [1]: -8.43%
growth inhibition [2]: -2.56%
viability increase [3]: -2.42%
viability [4]: 92.6%
inhibition [5]: -0.315%
RAM network inhibition [6]: -0.37%

CC1(C)Cc2c(c(=S)nc(-c3ccccc3)n2CCOCCO)CO1
growth inhibition [1]: -16.5%
growth inhibition [2]: 19.6%
viability increase [3]: -2.12%
viability [4]: 98.2%
inhibition [5]: 0.775%
RAM network inhibition [6]: 4.58%

CCOC(=O)C1CCN(C(=O)Cc2c(C(=O)O)[nH]c3ccccc23)CC1
growth inhibition [1]: -13.4%
growth inhibition [2]: -1.88%
viability increase [3]: -1.36%
viability [4]: 90.5%
inhibition [5]: 0.02%
RAM network inhibition [6]: 3.12%

CC1CCC(NC(=O)Cn2c(=O)[nH]c3ccsc3c2=O)CC1 (stereo unspecified)
growth inhibition [1]: -13.7%
growth inhibition [2]: -3.85%
viability increase [3]: 1.29%
viability [4]: 99.5%
inhibition [5]: 2.09%
RAM network inhibition [6]: 4.16%

O=C(Nc1nnc(C2CC2)o1)c1ccc(S(=O)(=O)N2CCCc3ccccc32)cc1
growth inhibition [1]: -18.1%
growth inhibition [2]: -2.5%
viability increase [3]: -5.31%
viability [4]: 14.3% (active)
inhibition [5]: 0.79%
RAM network inhibition [6]: -0.41%

COc1ccc(N2CCN(CCNC(=O)c3ccc(NC(=O)C4CCCO4)cc3)CC2)cc1 (stereo unspecified)
growth inhibition [1]: -14%
growth inhibition [2]: -9.71%
viability increase [3]: -1.61%
viability [4]: 99.8%
inhibition [5]: 1.68%
RAM network inhibition [6]: 7.42%

CCOc1ccc(NC(=O)CSc2nnc(-c3ccccc3)n2N)cc1
growth inhibition [1]: -8.33%
growth inhibition [2]: -0.575%
viability increase [3]: -6.71%
viability [4]: 93.8%
inhibition [5]: 0.495%
RAM network inhibition [6]: 2.18%

COc1ccc(-c2cc(NCCc3ccncc3)n3ncnc3n2)cc1
growth inhibition [1]: -9.14%
growth inhibition [2]: 14.2%
viability increase [3]: -4.7%
viability [4]: 95.2%
inhibition [5]: 0.97%
RAM network inhibition [6]: 7.01%

Clc1cccc(CSc2nnc([C@@H]3CCCN3)o2)c1
growth inhibition [1]: -7.24%
growth inhibition [2]: -0.015%
viability increase [3]: -3.16%
viability [4]: 98.9%
inhibition [5]: -0.08%
RAM network inhibition [6]: 0.26%

C=CCn1c(=O)[nH]c2cc(C(=O)N3CCN(c4cccc(Cl)c4)CC3)ccc2c1=O
growth inhibition [1]: -16.5%
growth inhibition [2]: -12.3%
viability increase [3]: -6.95%
viability [4]: 79.3%
inhibition [5]: 3.33%
RAM network inhibition [6]: 3.07%

Cc1cc(C)c(S(=O)(=O)NCC2CCC(C(=O)NCCCN3CCOCC3)CC2)c(C)c1 (stereo unspecified)
growth inhibition [1]: -6.14%
growth inhibition [2]: 7.86%
viability increase [3]: -3.2%
viability [4]: 81.3%
inhibition [5]: 0.675%
RAM network inhibition [6]: -0.63%

CCC(=O)NC(C)c1nc2ccccc2n1C (stereo unspecified)
growth inhibition [1]: -9.66%
growth inhibition [2]: -2.13%
viability increase [3]: -1.61%
viability [4]: 102%
inhibition [5]: 1.37%
RAM network inhibition [6]: 7.64%

Cc1cc2cc(CN(Cc3ccc4c(c3)OCO4)C(=O)c3cnccn3)c3nnnn3c2cc1C
growth inhibition [1]: -6.95%
growth inhibition [2]: 6.71%
viability increase [3]: -5.49%
viability [4]: 87.2%
inhibition [5]: 2.06%
RAM network inhibition [6]: 5.81%

COCc1cc(=O)n2c(-c3ccccc3OC)n[nH]c2n1
growth inhibition [1]: -14%
growth inhibition [2]: 4.39%
viability increase [3]: -3.36%
viability [4]: 92.7%
inhibition [5]: 2.2%
RAM network inhibition [6]: 9.13%

CN(C)/C=N/c1c(C#N)cnn1-c1nc2ccccc2s1
growth inhibition [1]: -9.66%
growth inhibition [2]: 6.79%
viability increase [3]: -3.38%
viability [4]: 102%
inhibition [5]: 1.28%
RAM network inhibition [6]: 4.53%

COCC(=O)NC(C)c1nc2ccccc2[nH]1 (stereo unspecified)
growth inhibition [1]: -27.6%
growth inhibition [2]: -2.47%
viability increase [3]: -1.7%
viability [4]: 91.9%
inhibition [5]: 0.975%
RAM network inhibition [6]: 3.95%

CCn1c(=O)cc(C(=O)OC)sc1=Nc1ccc(F)c(F)c1
growth inhibition [1]: 1.93%
growth inhibition [2]: -8.74%
viability increase [3]: -8.26%
viability [4]: 18.6% (active)
inhibition [5]: 1.11%
RAM network inhibition [6]: 7.21%

CC1CCN(C(=O)CSc2nc(N)c3c4c(sc3n2)CN(C)CC4)CC1
growth inhibition [1]: -10.2%
growth inhibition [2]: 12.6%
viability increase [3]: -3.86%
viability [4]: 102%
inhibition [5]: 0.905%
RAM network inhibition [6]: 2.24%

CC(C)OCCCNC(=O)c1ccc(NC(=O)C2CCCO2)cc1 (stereo unspecified)
growth inhibition [1]: -12.9%
growth inhibition [2]: -8.97%
viability increase [3]: -1.08%
viability [4]: 99.9%
inhibition [5]: 1.57%
RAM network inhibition [6]: 1.15%

NC(=O)C1CCN(C(=O)CCCCCn2c(=O)[nH]c3ccsc3c2=O)CC1
growth inhibition [1]: -14%
growth inhibition [2]: -8.6%
viability increase [3]: -3.22%
viability [4]: 96.4%
inhibition [5]: 0.97%
RAM network inhibition [6]: 3.54%

CCOC(=O)C1CCCN(C(=O)CC(C)c2ccccc2)C1 (stereo unspecified)
growth inhibition [1]: -14.4%
growth inhibition [2]: -0.005%
viability increase [3]: -1.25%
viability [4]: 104%
inhibition [5]: 1.57%
RAM network inhibition [6]: 3.91%

CCOC(=O)N1CCC(NC(=O)C(NC(=O)C2CCCCC2)C(C)C)CC1 (stereo unspecified)
growth inhibition [1]: -6.95%
growth inhibition [2]: -2.83%
viability increase [3]: -1.25%
viability [4]: 93%
inhibition [5]: 2%
RAM network inhibition [6]: 6.39%

CCN(CC)CCOc1c(Br)ccc2c1sc1nc3n(c(=O)c12)CCC3
growth inhibition [1]: -1.77%
growth inhibition [2]: 6.08%
viability increase [3]: -5.02%
viability [4]: 30.4%
inhibition [5]: 0.405%
RAM network inhibition [6]: 5.14%

COc1ccc(C2C3=C(CC(C)(C)CC3=O)Nc3n[nH]c(C)c32)cc1 (stereo unspecified)
growth inhibition [1]: -9.23%
growth inhibition [2]: -7.11%
viability increase [3]: -4.1%
viability [4]: 93%
inhibition [5]: 1.51%
RAM network inhibition [6]: 3.28%

Cc1c(C(=O)N(C)Cc2ccccc2)oc2ccc(S(=O)(=O)N3CCCC3)cc12
growth inhibition [1]: -18.8%
growth inhibition [2]: -11.4%
viability increase [3]: -5.85%
viability [4]: 54.3%
inhibition [5]: 0.18%
RAM network inhibition [6]: 4.09%

C=CCn1c(CCNC(=O)C(C)(C)C)nc2ccccc21
growth inhibition [1]: -10.5%
growth inhibition [2]: 3.93%
viability increase [3]: -1.82%
viability [4]: 103%
inhibition [5]: 1.94%
RAM network inhibition [6]: 3.12%

COc1ccc(N2CCN(CCCNC(=O)CCCn3c(=O)[nH]c4ccsc4c3=O)CC2)cc1
growth inhibition [1]: -10.8%
growth inhibition [2]: -8.79%
viability increase [3]: -1.23%
viability [4]: 94%
inhibition [5]: 2.75%
RAM network inhibition [6]: 9.35%

CC(=O)c1ccc(N2CCN(C(=O)c3ccc(NC(=O)C4CCCO4)cc3)CC2)cc1 (stereo unspecified)
growth inhibition [1]: -23.3%
growth inhibition [2]: -4.79%
viability increase [3]: -3%
viability [4]: 91.2%
inhibition [5]: 2.3%
RAM network inhibition [6]: 1.4%

CC1(C)Cc2c(sc3c2c(=N)n(Cc2ccco2)c(=O)n3CC(=O)Nc2cccc(Cl)c2)CO1
growth inhibition [1]: -9.23%
growth inhibition [2]: -8.69%
viability increase [3]: -6.27%
viability [4]: 75%
inhibition [5]: 3.25%
RAM network inhibition [6]: 5.15%

Cc1ccc(C)c(NC(=O)CSc2nnc(-c3ccncc3)n2N)c1
growth inhibition [1]: 5.02%
growth inhibition [2]: -0.075%
viability increase [3]: -4.65%
viability [4]: 103%
inhibition [5]: 0.06%
RAM network inhibition [6]: -0.98%

C=C(C)Cn1c(CCCNC(=O)CCC)nc2ccccc21
growth inhibition [1]: -14.9%
growth inhibition [2]: 7.12%
viability increase [3]: -0.37%
viability [4]: 94.7%
inhibition [5]: -0.295%
RAM network inhibition [6]: 1.57%

Cc1cc(=O)n2[nH]c(C)c(-c3ccc(Cl)cc3)c2n1
growth inhibition [1]: 3.86%
growth inhibition [2]: -11.8%
viability increase [3]: -5.81%
viability [4]: 34.2%
inhibition [5]: 2.29%
RAM network inhibition [6]: 5.64%

CC(C)n1c(CNC(=O)c2ccccc2)nc2ccccc21
growth inhibition [1]: -18.1%
growth inhibition [2]: 9.14%
viability increase [3]: -3.11%
viability [4]: 100%
inhibition [5]: 2.63%
RAM network inhibition [6]: 1.5%

CC1CN(C(=O)c2ccccc2C(=O)c2ncc[nH]2)CC(C)O1 (stereo unspecified)
growth inhibition [1]: -19.6%
growth inhibition [2]: 14.7%
viability increase [3]: -1.55%
viability [4]: 99%
inhibition [5]: 2.07%
RAM network inhibition [6]: 2.87%

O=C(Nc1nnc(-c2ccc3c(c2)CCCC3)o1)c1ccccc1Cl
growth inhibition [1]: -7.88%
growth inhibition [2]: 18.4%
viability increase [3]: -4.31%
viability [4]: 34.6%
inhibition [5]: 2.51%
RAM network inhibition [6]: 4.48%
